HIV Env fusion: inhibitors of HIV Env-mediated cell fusion | inhibition, % at 12.3 µM | 360,000 compounds, 1.1% hits | AID 651610 | HeLa-JRFL Env/CEM21 cell fusion, luciferase;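 active means mean replicate inhibition score of at least 50 and every replicate individually at or above 50; inconclusive means only one of the two criteria met; inactive means mean below 50 and not all replicates reaching 50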;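 further: 0% = plate neutral controls and 100% = maraviroc near 300 nM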
FN deposit inh: fibronectin deposition inhibition | 350,000 compounds, 0.086% hits | AID 743247 | inhibition, % at 12.6 µM | AH1F fibroblasts, Alexa488-fibronectin deposition fluorescence, overnight;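 active means mean inhibition across replicates of 30% or more, regardless of how many single replicates reach that level; inconclusive means mean under 30% yet at least half of replicates reach 30%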;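 further: positive control wells lacked labelled fibronectin entirely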
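Assay system: AH1F fibroblasts assembling fluorescent fibronectin matrix; Amount: 10000 AH1F cells per well; Buffer or medium: DMEM, 2% serum; Probe or stimulus: Alexa488-fibronectin, 24 nM final in well; Doses: single compound dose, delivered by pin transfer; Incubation: 1 h adhesion, overnight exposure; Measured by: fluorescence 485/525 nm; Read-out: fibronectin deposition inhibition.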
EWS-Fli block: blocks EWS/Fli oncoprotein-driven transcription; A673 NR0B1-luciferase reporter, viability-normalised; inhibition, % at 12.6 µM; 350,000 compounds, 0.67% hits;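 active means mean inhibition of at least 50% after viability correction, with every replicate also passing that limit; inconclusive means mean reaches 50% but only one of two replicates passes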;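 further: firefly luciferase signal divided by Alamar Blue viability fluorescence both relative to DMSO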
PAX8 inh HTS: inhibitors of PAX8 transcriptional activity in RMG-I cells. RMG-I TPO-luciferase reporter, SteadyGlo, 24 h. inhibition, % at 12.6 µM. 360,000 compounds, 1.2% hits;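 active means mean replicate inhibition at least 60% with every replicate also reaching 60%; inconclusive means only one of the two criteria is met; inactive means mean below 60% and not all replicates reaching 60%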;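 further: luciferase light reporting Pax8 driven TPO promoter activity; plate controls were median of neutral control wells for no effect and mitoxantrone controls for full effect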
AF4-AF9 inh: inhibitors of human MLL-AF4/AF9 interaction. P42568. AlphaScreen, biotin-AF4 peptide binding to FLAG-AF9. inhibition, % at 10 µM. 350,000 compounds, 0.47% hits;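 active means every replicate reaching a set inhibition limit, whatever the replicate mean, cut at about 25% in these data; inconclusive means mean inhibition reaches that limit but some replicates miss it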;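 further: 0% = plate neutral control median and 100% = total signal loss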
Target sequence (P42568 whole entry, looked up): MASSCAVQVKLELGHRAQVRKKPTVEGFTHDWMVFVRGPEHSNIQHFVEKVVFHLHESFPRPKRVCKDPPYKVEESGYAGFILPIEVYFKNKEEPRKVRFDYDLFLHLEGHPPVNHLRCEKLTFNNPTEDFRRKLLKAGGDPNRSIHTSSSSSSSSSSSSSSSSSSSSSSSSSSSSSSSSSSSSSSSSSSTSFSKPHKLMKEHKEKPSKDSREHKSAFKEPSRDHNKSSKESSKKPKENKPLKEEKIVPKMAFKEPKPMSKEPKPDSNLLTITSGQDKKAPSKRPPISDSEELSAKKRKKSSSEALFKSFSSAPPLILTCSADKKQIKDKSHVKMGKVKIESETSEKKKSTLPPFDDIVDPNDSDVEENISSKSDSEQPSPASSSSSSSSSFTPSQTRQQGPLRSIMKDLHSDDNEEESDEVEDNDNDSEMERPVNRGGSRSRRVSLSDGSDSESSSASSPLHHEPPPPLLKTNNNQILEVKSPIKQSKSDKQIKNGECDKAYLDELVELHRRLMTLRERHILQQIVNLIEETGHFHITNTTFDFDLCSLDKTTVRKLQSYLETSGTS
Glyco luc inh: blocks N-linked glycosylation in D54 reporter cells; D54 ERlucT glycosylation luciferase reporter, 24 h; percent of 100 nM tunicamycin response; 360,000 compounds, 0.23% hits; reporter increase, % at 12.5 µM;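 active means mean luciferase reporter signal, scaled so untreated is 0 and the glycosylation-blocking control 100, at or above a set limit in every replicate; inconclusive means mean reaches the limit but not every replicate does; inactive means mean below the limit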;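 further: luciferase carries N-glycosylation sites so blocking glycosylation raises the light; 0% = median of neutral control wells and 100% = median of 100 nM tunicamycin wells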
An asterisk follows results filed as active; ? = inconclusive; . = not tested or not shown; [ ] = remark or other dose. Rows were chosen to be rich in hits. Some 2.5% of all compounds tested hit in one or more screens of this group.

SMILES	HIV Env fusion	FN deposit inh	EWS-Fli block	PAX8 inh HTS	AF4-AF9 inh	Glyco luc inh
Cc1noc(C)c1S(=O)(=O)Nc1ccc2c(c1)C(=O)N([C@@H](C)CO)C[C@H](C)[C@@H](CN(C)Cc1ccc(C(F)(F)F)cc1)OCCCC[C@@H](C)O2	-38.6[16.7 µM]	.	.	72.1*	1.0	.
O=C(O)c1ccccc1N/N=C/c1cc(Br)cc(Br)c1O	-70.5	8.3	-46.5	-237.9	30.1*	-6.3
COc1cc(C(=O)N/N=C/c2ccc3c(c2)c2ccccc2n3C)ccc1O	-104.4	.	.	39.7	-20.8	34.0*
CCc1ccc(Nc2n[n+](-c3ccccc3)c(-c3ccc(N(CC)CC)cc3)s2)cc1	38.7	-5.7	26.9	82.1*	16.8	21.8
COC(=O)[C@@H]1[C@@H](CO)[C@@H]2Cn3c(ccc(-c4cccc(F)c4)c3=O)[C@@H]2N1CC1CC1	.	.	-1.7	.	-1.7	.
Oc1ccc(C[C@H]2CNC(=S)N2CC2CCCN2C[C@H](Cc2ccc(O)cc2)N2C[C@H](Cc3ccccc3)N(CC3CCCCC3)C2=S)cc1 (stereo partly drawn)	49.0	.	11.3	86.9*	3.2	-5.4
CO[C@@H]1CN(C)C(=O)c2ccc(NC(=O)CC(F)(F)F)cc2OC[C@@H](C)N(C(=O)c2ccccc2F)C[C@@H]1C	.	.	-3.7	-9.1	-2.6	.
C[C@H]1CCCCO[C@@H](CN(C)CC2CCCCC2)[C@@H](C)CN([C@@H](C)CO)C(=O)c2cc(NC(=O)CCC(F)(F)F)ccc2O1	19.8[16.7 µM]	.	12.7	-10.8	.	.
CCc1ccc(-c2cn3nc(C)c(C)nc3n2)cc1	75.8*	-6.5	.	.	.	-22.4
COc1ccc(S(=O)(=O)N(C)C[C@@H]2OCCCC[C@H](C)Oc3ccc(NS(=O)(=O)c4ccc(Cl)cc4)cc3C(=O)N([C@H](C)CO)C[C@@H]2C)cc1	.	-1.0	17.0	78.8*	0.4	.
O=C(NC1CCCCC1)N[C@H]1CC[C@H](CCNS(=O)(=O)c2ccc(F)cc2)O[C@@H]1CO	-9.3[16.7 µM]	.	-3.4	7.3	2.0	.
CO[C@H](CN(C)C(=O)Nc1ccc(C(F)(F)F)cc1)[C@H](C)CN(Cc1ccccc1Cl)[C@@H](C)CO	.	13.1	24.5	.	0.6	.
Cc1ccc(-n2c(-c3ccccc3)c[n+]3c2CCC3)cc1	62.3*	-25.7	20.2	52.2	-2.8	-1.7
O=C(N/N=C/c1ccc(N2CCOCC2)c([N+](=O)[O-])c1)c1ccc(F)cc1	-50.7	3.2	.	36.7	.	-1.8
Cc1ccc(S(=O)(=O)Nc2ccc(NC(=O)Nc3cccc(C(F)(F)F)c3)cc2)cc1	20.4	3.1	12.7	46.4	3.2	-11.3
O=C(c1cc([N+](=O)[O-])ccc1Cl)N1CCN(c2ccc([N+](=O)[O-])cc2)CC1	.	-2.2	12.3	69.7*	-1.8	8.0
CCC(=O)Nc1ccc2c(c1)C(=O)N(C)C[C@H](OC)[C@@H](C)CN(CCc1ccccc1)[C@@H](C)CO2	-12.5[16.7 µM]	-7.1	2.1	0.8	2.5	.
CN1CCCN(c2ccc([N+](=O)[O-])cc2)CC1	0.9	7.1	3.5	-3.7	28.3*	1.5
C=C1CC(COc2ccc3c(C)c(Cl)c(=O)oc3c2)(c2ccccc2)OC1=O (stereo not drawn)	-51.4	8.2	?	100.2*	-4.2	-14.1
COc1cccc(/C=N/NC(=O)c2cc3c(OC)c(OC)ccc3[nH]2)c1OC	42.3	-10.3	42.0	1.8	9.2	19.9
O=C(c1cc([N+](=O)[O-])ccc1Cl)N1CCN(c2ccc(F)cc2)CC1	2.0	-8.3	-6.7	8.3	-1.9	-2.0
COc1ccc(CN(C)C[C@@H]2OCCCC[C@@H](C)Oc3ccc(NC(=O)Nc4cccc5ccccc45)cc3C(=O)N([C@@H](C)CO)C[C@@H]2C)cc1	-5.9[16.7 µM]	.	-2.3	3.3	0.0	.
CCS(=O)(=O)Nc1ccc2c(c1)C(=O)N(C)[C@H]1CC[C@@H](CC(=O)N3CCOCC3)O[C@@H]1CO2	12.9[16.7 µM]	3.4	30.0	-17.2	-0.8	.
COc1ccc(S(=O)(=O)N(C)C[C@@H]2Oc3ccc(NC(=O)Nc4ccc(C(F)(F)F)cc4)cc3C(=O)N([C@@H](C)CO)C[C@@H]2C)cc1	67.4*[16.7 µM]	1.6	11.2	.	-0.7	.
COC(CNC(=O)CCc1c(C)nc2c(c(C)nn2-c2ccc(C)cc2)c1C)OC	21.4	8.8	5.9	13.4	-0.9	-5.7
SMILES	HIV Env fusion	FN deposit inh	EWS-Fli block	PAX8 inh HTS	AF4-AF9 inh	Glyco luc inh
CCC/C=C/c1ccc(CN2C(CC(C)C)C(=O)N(Cc3cn(CC4CCCCC4)nn3)CCS2(=O)=O)cc1 (stereo not drawn)	89.3*	13.7	11.4	8.1	-1.8	-6.8
CCCNC(=O)C[C@@H]1C[C@H]2c3cc(NS(=O)(=O)c4ccccc4)ccc3O[C@H]2[C@@H](CO)O1	-15.6[16.7 µM]	-3.6	-3.7	5.4	.	.
O=C(CCCN1C(=O)/C(=C/c2ccccc2Cl)SC1=S)Nc1cccnc1	24.4	.	.	80.7*	1.9	0.7
O=C(Cc1ccccc1)N1C[C@H]2[C@@H](c3ccccc31)[C@@H](CO)N2C(=O)C1CCCC1	.	2.6	3.4	-4.1	.	.
COC(=O)[C@]12C[C@H](CC(=O)NCc3ccc(OC)c(OC)c3)C(=O)N(Cc3ccccc3)C1=C[C@H](C(C)(C)C)O[C@@H]2C	87.7*	7.8	-2.1	14.0	3.4	.
C[C@@H]1CCCCO[C@@H](CN(C)Cc2ccc(Cl)c(Cl)c2)[C@H](C)CN([C@H](C)CO)C(=O)c2cc(NS(=O)(=O)c3ccc(Cl)cc3)ccc2O1	-9.5[16.7 µM]	-13.8	24.7	101.7*	-0.3	.
COc1cccc(S(=O)(=O)N(C)C[C@@H]2OCc3ccccc3-c3c(n(C)c4ccccc34)C(=O)N([C@H](C)CO)C[C@H]2C)c1	-12.7[16.7 µM]	4.6	19.5	44.0	0.8	.
c1coc(-c2nc3c4ccccc4ccn3c2Cc2ccsc2)c1	63.4*	7.4	-88.6	-8.9	8.0	.
COc1ccccc1-c1cccc(-c2nc(C(=O)N3CCOCC3)cc3c2[C@H](CCO)N([S@@](=O)C(C)(C)C)C3)c1	22.5[16.7 µM]	-1.2	1.4	1.3	0.7	.
COc1ccc(CN2C[C@@H](O)COC[C@@H]3O[C@@H](CC(=O)N4CCc5ccccc5C4)CC[C@H]32)cc1	.	0.5	4.3	7.0	1.2	.
COc1cc(C2C3=C(COC3=O)Oc3cc4c(cc32)OCO4)ccc1O (stereo not drawn)	-3.5	7.2	35.1	6.5	2.7	7.9

Assay outcomes: PubChem BioAssay, Broad Institute
